These results are taken from ChEMBL document CHEMBL4321808, “Heteroaryl Phosphonates as Noncovalent Inhibitors of Both Serine- and Metallocarbapenemases” (J Med Chem, 2019).

Values after ≈ are worked out from the molar mass of the structure shown.

The nature of series [1]: Inhibition of N-terminal 6x-His/Sumo-tagged NDM-1 (29 to 270 residues) (unknown origin) expressed in Escherichia coli BL21 (DE3) assessed as reduction in nitrocefin hydrolysis by spectrophotometry. Set-up: species or system Bacteria. The procedure, abridged: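 Metallo-enzyme assay in 50 mM HEPES pH 7.2 with 50 µM zinc sulfate, 0.01% Triton X-100 and 20 µg/mL BSA, 37 °C. NDM-1 was construct 1 with the His/SUMO tag cleaved, at 2 nM; VIM-2 had its His tag TEV-cleaved, at 0.5 nM.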

Series [2] is described as follows: Inhibition of N-terminal 6x-His-tagged VIM-2 (unknown origin) expressed in Escherichia coli Rosetta 2 (DE3) assessed as reduction in nitrocefin hydrolysis by spectrophotometry. On the set-up: species or system Bacteria. In short, it runs like this: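 Metallo-enzyme assay in 50 mM HEPES pH 7.2 with 50 µM zinc sulfate, 0.01% Triton X-100 and 20 µg/mL BSA, 37 °C. NDM-1 was construct 1 with the His/SUMO tag cleaved, at 2 nM; VIM-2 had its His tag TEV-cleaved, at 0.5 nM. Nitrocefin hydrolysis read at 486 nm; IC50 from sigmoidal fit, Ki by Cheng-Prusoff; mostly duplicate.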

Series [3] can be described thus: Inhibition of N-terminal 6x-His-tagged Klebsiella pneumoniae KPC2 (25 to 293 residues) assessed as reduction in nitrocefin hydrolysis by spectrophotometry. In short, it runs like this: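 Purified recombinant KPC-2 at 1 nM in 100 mM Tris-HCl pH 7.0 with 0.01% Triton X-100, 37 °C, reaction started by enzyme. IC50 from sigmoidal fit; Ki by Cheng-Prusoff using the nitrocefin Km. Run in duplicate, or once or in triplicate for some compounds.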

Series [4] concerns Escherichia coli. Description: Antimicrobial activity against Escherichia coli 5980 expressing NDM1 assessed as inhibition of microbial growth incubated for 18 to 20 hrs by CLSI based method. Format: organism-based. In short, it runs like this: (§1)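 CLSI broth microdilution in MHBII. Compound tested alone in serial two-fold dilutions, 128–0.12 µg/mL. Inoculum was set to 0.5 McFarland and diluted to about 5×10^5 CFU per well. Plates incubated at 35 °C for 18–20 h. MIC read as the lowest concentration with no visible growth; an un-inoculated plate served as solubility control.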

Series [5] has as its system Klebsiella pneumoniae. The series can be described thus: Antimicrobial activity against Klebsiella pneumoniae 4683 expressing KPC2 assessed as inhibition of microbial growth incubated for 18 to 20 hrs by CLSI based method. It counts as organism-based. The procedure, abridged: as §1
For series [6], the system named is Klebsiella pneumoniae. Description: Antimicrobial activity against Klebsiella pneumoniae 5979 expressing NDM1 assessed as inhibition of microbial growth incubated for 18 to 20 hrs by CLSI based method. Format: organism-based. In short, it runs like this:
as §1

Series [7] relates to Enterobacter cloacae. Description: Antimicrobial activity against Enterobacter cloacae 5981 expressing NDM1 assessed as inhibition of microbial growth incubated for 18 to 20 hrs by CLSI based method. Format: functional. In short, it runs like this: as §1
Another series has as its system Pseudomonas aeruginosa. The series can be described thus: Antimicrobial activity against Pseudomonas aeruginosa 4698 expressing VIM2 assessed as inhibition of microbial growth incubated for 18 to 20 hrs by CLSI based method. It counts as organism-based. In short, it runs like this: as §1
In series [8] the test system is Escherichia coli. The series can be described thus: Inhibition of NDM-1 in Escherichia coli 5980 assessed as potentiation of imipenem-induced antimicrobial activity by measuring imipenem MIC incubated for 18 to 20 hrs by CLSI based method (reference value: 8 ug/ml). In short, it runs like this:
(§2)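 CLSI broth microdilution in MHBII. […] Inoculum about 5×10^5 CFU per well, incubated at 35 °C for 18–20 h. Imipenem MIC read as absence of visible growth.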

Series [9] addresses Metallo-beta-lactamase type 2 (Klebsiella pneumoniae) (UniProt C7C422). Description: Inhibition of NDM-1 in Klebsiella pneumoniae 5979 assessed as potentiation of imipenem-induced antimicrobial activity by measuring imipenem MIC incubated for 18 to 20 hrs by CLSI based method (reference value: <[…] ug/ml).
Series [10] concerns Enterobacter cloacae. Description: Inhibition of NDM-1 in Enterobacter cloacae 5981 assessed as potentiation of imipenem-induced antimicrobial activity by measuring imipenem MIC incubated for 18 to 20 hrs by CLSI based method (reference value: 2 ug/ml). The procedure, abridged:
as §2

Series [11] is described as follows: Kinetic solubility in pH 7.4 PBS. It counts as physicochemical. To be noted: buffer.
Series [12] concerns Klebsiella pneumoniae. To be noted: 4683.
Series [13] concerns the target Beta-lactamase VIM-2 (Pseudomonas aeruginosa) (UniProt Q9K2N0). To be noted: 4698.
Series [14] deals with Escherichia coli. Description: Inhibition of NDM-1 in Escherichia coli 5980 assessed as potentiation of ceftazidime-induced antimicrobial activity by measuring ceftazidime MIC incubated for 18 to 20 hrs by CLSI based method. In short, it runs like this: (§3)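 CLSI broth microdilution in MHBII. Avibactam fixed at 4 µg/mL with ceftazidime at 64–0.006 µg/mL. Inoculum about 5×10^5 CFU per well, incubated at 35 °C for 18–20 h. Ceftazidime MIC read as absence of visible growth.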

Series [15] deals with Klebsiella pneumoniae. The series can be described thus: Inhibition of KPC2 in Klebsiella pneumoniae 4683 assessed as potentiation of ceftazidime-induced antimicrobial activity by measuring ceftazidime MIC incubated for 18 to 20 hrs by CLSI based method. The procedure, abridged: as §3
In series [16] the target is Metallo-beta-lactamase type 2 (Klebsiella pneumoniae) (UniProt C7C422). The series can be described thus: Inhibition of NDM-1 in Klebsiella pneumoniae 5979 assessed as potentiation of ceftazidime-induced antimicrobial activity by measuring ceftazidime MIC incubated for 18 to 20 hrs by CLSI based method. The procedure, abridged: as §3
Chain of Metallo-beta-lactamase type 2 (Klebsiella pneumoniae) (C7C422 whole entry): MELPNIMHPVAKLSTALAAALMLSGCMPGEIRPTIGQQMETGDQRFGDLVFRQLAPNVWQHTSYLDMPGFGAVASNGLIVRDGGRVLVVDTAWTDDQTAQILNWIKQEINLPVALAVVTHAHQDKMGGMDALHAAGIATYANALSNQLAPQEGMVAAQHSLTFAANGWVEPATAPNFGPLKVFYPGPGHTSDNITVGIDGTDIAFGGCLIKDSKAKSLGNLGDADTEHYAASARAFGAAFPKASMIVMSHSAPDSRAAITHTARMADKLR
The subject of series [17] is Enterobacter cloacae. The series can be described thus: Inhibition of NDM-1 in Enterobacter cloacae 5981 assessed as potentiation of ceftazidime-induced antimicrobial activity by measuring ceftazidime MIC incubated for 18 to 20 hrs by CLSI based method. The procedure, abridged: as §3
The target of series [18] is Beta-lactamase VIM-2 (Pseudomonas aeruginosa) (UniProt Q9K2N0). Description: Inhibition of VIM-2 in Pseudomonas aeruginosa 4698 assessed as potentiation of ceftazidime-induced antimicrobial activity by measuring ceftazidime MIC incubated for 18 to 20 hrs by CLSI based method. In short, it runs like this: as §3
A short description of series [19]: Permeability in MDCK-MDR1 cells assessed as drug recovery. To be noted: dog. Format: ADME, cell-based, Canis lupus familiaris.

On to `Cn1c(=O)cc(CP(=O)(O)O)c2ccccc21`, for which the Ki was 81 µM in series [1] (read-out: Ki) and 7.5 µM in series [2].
In the case of `Cc1cc(C)c2c(CP(=O)(O)O)cc(=O)[nH]c2c1`, the results for the Ki in [3], in [1] (read-out: Ki) and in series [2] were 2.2 µM, 56.2 µM and 3.4 µM, respectively. Moreover, the MIC with Escherichia coli [4] was greater than 128 µg/mL; with Klebsiella pneumoniae [5] it was greater than 128 µg/mL; in the series on Klebsiella pneumoniae [6] it was greater than 128 µg/mL; in the series on Enterobacter cloacae [7], greater than 128 µg/mL; in the series on Pseudomonas aeruginosa it was greater than 128 µg/mL; in the series on Escherichia coli [8], 2 µg/mL. For the same compound, the MIC in series [9] is 64 µg/mL; with Enterobacter cloacae [10], 2 µg/mL; against Klebsiella pneumoniae [12], 1 µg/mL (≈ 3.74 µM); in series [13], greater than 64 µg/mL. In [11], this compound yielded a Kinetic_solubility of 193 µM.
As to `O=P(O)(O)Cc1cccc2cccnc12`, the Ki in series [2] worked out at 22.3 µM.
For the compound `NC(=O)[C@@H]1CC[C@@H]2CN1C(=O)N2OS(=O)(=O)O`, the MIC (with Escherichia coli [14]; in the series on Klebsiella pneumoniae [15]; in [16]; in the series with Enterobacter cloacae [17]; in series [18]) was 4 µg/mL throughout.
Turning to `O=c1cc(CP(=O)(O)O)c2ccccc2[nH]1`, the values for the Ki in series [1] (read-out: Ki) and in series [2] were 190 µM and 6.4 µM, respectively. Further, the MIC with Escherichia coli [4] is greater than 128 µg/mL; in the series on Klebsiella pneumoniae [5], greater than 128 µg/mL; in the series with Klebsiella pneumoniae [6], greater than 128 µg/mL; in the series with Enterobacter cloacae [7], greater than 128 µg/mL; in the series on Pseudomonas aeruginosa, greater than 128 µg/mL; with Escherichia coli [8], 2 µg/mL. Besides, the MIC was 32 µg/mL in [9], 2 µg/mL in the series with Enterobacter cloacae [10] and greater than 64 µg/mL in [13].
With `CC(C)NCC(O)COc1cccc2ccccc12` (stereo unspecified) [PROPRANOLOL], in [19], the Drug recovery is listed as 97%.
With `Cc1cc(Br)c2c(CP(=O)(O)O)cc(=O)oc2c1`, the values for the inhibition constant Ki in [1] (read-out: Ki) and in [2] were 34.2 µM and 1.2 µM, respectively. Moreover, the MIC is greater than 128 µg/mL in the series with Escherichia coli [4]; greater than 128 µg/mL in the series with Klebsiella pneumoniae [5]; greater than 128 µg/mL in the series on Klebsiella pneumoniae [6]; greater than 128 µg/mL with Enterobacter cloacae [7]; greater than 128 µg/mL in the series with Pseudomonas aeruginosa; 2 µg/mL in the series on Escherichia coli [8]. For the same compound, the MIC in [9] worked out at 32 µg/mL; in the series with Enterobacter cloacae [10], 2 µg/mL.
Regarding `O=c1cc(CP(=O)(O)O)c2c(F)cc(F)cc2o1`, the Ki entry in series [1] was “Not Active”; in [2], 3.3 µM.

The term Ki denotes a dissociation constant, usually derived from enzyme kinetics or from competition with a known ligand.
